A short description of data set [1]: Drug concentration in brain of in CD-1 mouse at 3 mg/kg, iv measured for 60 mins. In kind it is ADME, organism-based. The settings on record: read-out: Ct. In a few lines: (§1)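 Male CD1 mice dosed IV at 3 mg/kg in PEG400/Tween 80/saline 10/10/80. Three mice per time point. Whole brains were homogenized in 4 vol PBS:protease inhibitor (100:1), extracted with cold CH3CN plus internal standard and measured by LC-MS/MS (MRM) against a 1 nM–10 µM calibration in naïve brain homogenate. Levels were normalized per 100 mg brain/mL, with protein content checked by BCA.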

Data set [2] can be described thus: Clearance in CD-1 mouse at 3 mg/kg, iv measured for 240 mins. In kind it is ADME, organism-based. The following applies: in vivo. An outline of the steps: (§2)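 Male CD1 mice (22–24 g) dosed IV at 3 mg/kg in PEG400/Tween 80/saline 10/10/80 v/v. Three animals per time point. Blood taken at 0, 5, 30, 60, 120 and 240 min. Plasma extracted with cold CH3CN plus internal standard and quantified by LC-MS/MS (MRM) against a 1 nM–10 µM calibration curve in blank plasma. Parameters were obtained by fitting the plasma concentration–time profile.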

The target of data set [3] is Glutamate NMDA receptor; Grin1/Grin2b (Rattus norvegicus, UniProt P35439+Q00960). Put plainly: Inhibition of NMDA/glycine-activated rat GluN1/Glu2B expressed in xenopus laevis oocytes at -75 mV holding potential by voltage clamp method. The class given is cell-based, Oocyte. In a few lines:
(§3)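 Xenopus oocytes (stage IV–V) were injected with GluN1 plus GluN2A or GluN1 plus GluN2B cRNA (1:1) and kept 3–4 days at 18 °C. Two-electrode voltage clamp was run in saline with 2 mM CaCl2, pH 7.5. Currents were evoked by 100 µM NMDA plus 10 µM glycine, with compound co-applied at 0.01–100 µM in 10-fold steps. […] The selectivity index is the GluN1/2A IC50 divided by the GluN1/2B IC50.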

Data set [4] can be described thus: Metabolic stability in mouse liver microsomes assessed as half life at 5 uM preincubated for 15 mins followed by NADPH/G6P/G6PDH measured for 1 hr by LC-MS/MS analysis. In kind it is ADME, Microsome. The settings on record: time 75 min. In a few lines: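 Mouse liver microsomes with compound at 5 µM final (0.1% DMSO) in 0.1 M Tris-HCl pH 7.5, preincubated 15 min at 37 °C. NADPH, G6P, G6PDH and MgCl2 were then added and incubation continued for 1 h. Samples at 0, 5, 15, 30 and 60 min were quenched in cold CH3CN with internal standard and analyzed by LC-MS/MS. A no-cofactor microsome control was run at 0 and 60 min.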

The nature of data set [5]: AUC in CD-1 mouse at 3 mg/kg, iv measured for 240 mins. The class given is ADME, organism-based. The following applies: in vivo. In a few lines: as §2
Data set [6] is described as follows: Drug concentration in brain of in CD-1 mouse at 3 mg/kg, iv measured for 240 mins. The class given is ADME, organism-based. The following applies: read-out: Ct. In a few lines:
as §1

Data set [7] is described as follows: Tmax in CD-1 mouse at 3 mg/kg, iv measured for 240 mins. The class given is ADME, organism-based. The settings on record: in vivo. An outline of the steps:
as §2

A short description of data set [8]: Volume of distribution in CD-1 mouse at 3 mg/kg, iv measured for 240 mins. In kind it is ADME, organism-based. The following applies: in vivo. An outline of the steps:
as §2

Data set [9] can be described thus: Drug concentration in brain of in CD-1 mouse at 3 mg/kg, iv measured for 120 mins. The following applies: read-out: Ct. In kind it is ADME, organism-based. An outline of the steps: as §1
Data set [10] deals with Glutamate NMDA receptor; Grin1/Grin2a (Rattus norvegicus, UniProt P35439+Q00959). The data set can be described thus: Inhibition of NMDA/glycine-activated rat GluN1/Glu2A expressed in xenopus laevis oocytes at -75 mV holding potential by voltage clamp method. The class given is cell-based, Oocyte. In a few lines: as §3
A short description of data set [11]: Metabolic stability in mouse plasma assessed as half life at 2 uM incubated for 2 hrs by LC-MS/MS analysis. The class given is ADME, cell-free. An outline of the steps: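 Compound at 2 µM final (0.5% DMSO) in prewarmed mouse plasma at 37 °C. Samples taken at 0, 5, 15, 30, 60 and 120 min were quenched in cold CH3CN with internal standard, centrifuged, diluted with water and analyzed by LC-MS/MS (MRM, positive ESI). Half-life calculated from the time course.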

The next data set addresses Acetylcholinesterase (Homo sapiens, UniProt P22303). The data set can be described thus: Inhibition of recombinant human AChE using acetylthiocholine as substrate preincubated for 20 mins followed by substrate addition measured for 3 mins by Ellman's method. In a few lines: (§4)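 Ellman assay at 37 °C in 0.1 M phosphate buffer pH 8.0 with 340 µM DTNB and 0.02 U/mL enzyme (recombinant human AChE or human serum BChE). Inhibitor at increasing concentrations was preincubated with enzyme for 20 min before adding 550 µM acetylthiocholine (AChE) or butyrylthiocholine (BChE). Absorbance at 412 nm was monitored for 3 min, with a blank lacking enzyme. Triplicates; IC50 from log concentration–inhibition curves; at least two experiments.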
Background: Ellman's reagent forms a yellow product with free thiols.

The next data set is filed under the species Rattus norvegicus. The data set can be described thus: Selectivity index, ratio of IC50 for NMDA/glycine-activated rat GluN1/Glu2A expressed in xenopus laevis oocytes to IC50 for NMDA/glycine-activated rat GluN1/Glu2B expressed in xenopus laevis oocytes. In kind it is cell-based. In a few lines:
as §3

The nature of data set [12]: Cmax in CD-1 mouse at 3 mg/kg, iv measured for 240 mins. In kind it is ADME, organism-based. The following applies: in vivo. An outline of the steps: as §2
Data set [13] can be described thus: Metabolic stability in mouse liver microsomes assessed as half life at 5 uM preincubated for 15 mins followed by UDPGA/D-saccharic acid lactone measured for 1 hr by LC-MS/MS analysis. The class given is ADME, Microsome. The following applies: time 75 min. An outline of the steps:
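Mouse liver microsomes with alamethicin and compound at 5 µM final (0.1% DMSO) in 0.1 M Tris-HCl pH 7.5, preincubated 15 min at 37 °C. UDPGA, p-saccharic acid lactone and MgCl2 were then added and incubation continued for 1 h. Samples at 0, 5, 15, 30 and 60 min were quenched in cold CH3CN with internal standard and analyzed by LC-MS/MS. A no-cofactor control was run at 0 and 60 min.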
Background: Liver microsomes are a subcellular fraction often used to study metabolism.

Data set [14] can be described thus: Half life in CD-1 mouse at 3 mg/kg, iv measured for 240 mins. The class given is ADME, organism-based. The following applies: in vivo. An outline of the steps:
as §2

The target of a further data set is Cholinesterase (Homo sapiens, UniProt P06276). The data set can be described thus: Inhibition of human serum BChE using butyrylthiocholine as substrate preincubated for 20 mins followed by substrate addition measured for 3 mins by Ellman's method. In kind it is cell-free. An outline of the steps:
as §4

Data set [15] in a line: Aqueous kinetic solubility in PBS at 250 uM incubated for 24 hrs […]. The class given is physicochemical. The settings on record: read-out: Kinetic_solubility.
Data set [16] can be described thus: Drug concentration in brain of in CD-1 mouse at 3 mg/kg, iv measured for 30 mins. In kind it is ADME, organism-based. The following applies: read-out: Ct. In a few lines:
as §1

Values after ≈ are worked out from the molar mass of the structure shown.

Sequence of Glutamate NMDA receptor; Grin1/Grin2b (Q00960 whole entry, other chains not shown): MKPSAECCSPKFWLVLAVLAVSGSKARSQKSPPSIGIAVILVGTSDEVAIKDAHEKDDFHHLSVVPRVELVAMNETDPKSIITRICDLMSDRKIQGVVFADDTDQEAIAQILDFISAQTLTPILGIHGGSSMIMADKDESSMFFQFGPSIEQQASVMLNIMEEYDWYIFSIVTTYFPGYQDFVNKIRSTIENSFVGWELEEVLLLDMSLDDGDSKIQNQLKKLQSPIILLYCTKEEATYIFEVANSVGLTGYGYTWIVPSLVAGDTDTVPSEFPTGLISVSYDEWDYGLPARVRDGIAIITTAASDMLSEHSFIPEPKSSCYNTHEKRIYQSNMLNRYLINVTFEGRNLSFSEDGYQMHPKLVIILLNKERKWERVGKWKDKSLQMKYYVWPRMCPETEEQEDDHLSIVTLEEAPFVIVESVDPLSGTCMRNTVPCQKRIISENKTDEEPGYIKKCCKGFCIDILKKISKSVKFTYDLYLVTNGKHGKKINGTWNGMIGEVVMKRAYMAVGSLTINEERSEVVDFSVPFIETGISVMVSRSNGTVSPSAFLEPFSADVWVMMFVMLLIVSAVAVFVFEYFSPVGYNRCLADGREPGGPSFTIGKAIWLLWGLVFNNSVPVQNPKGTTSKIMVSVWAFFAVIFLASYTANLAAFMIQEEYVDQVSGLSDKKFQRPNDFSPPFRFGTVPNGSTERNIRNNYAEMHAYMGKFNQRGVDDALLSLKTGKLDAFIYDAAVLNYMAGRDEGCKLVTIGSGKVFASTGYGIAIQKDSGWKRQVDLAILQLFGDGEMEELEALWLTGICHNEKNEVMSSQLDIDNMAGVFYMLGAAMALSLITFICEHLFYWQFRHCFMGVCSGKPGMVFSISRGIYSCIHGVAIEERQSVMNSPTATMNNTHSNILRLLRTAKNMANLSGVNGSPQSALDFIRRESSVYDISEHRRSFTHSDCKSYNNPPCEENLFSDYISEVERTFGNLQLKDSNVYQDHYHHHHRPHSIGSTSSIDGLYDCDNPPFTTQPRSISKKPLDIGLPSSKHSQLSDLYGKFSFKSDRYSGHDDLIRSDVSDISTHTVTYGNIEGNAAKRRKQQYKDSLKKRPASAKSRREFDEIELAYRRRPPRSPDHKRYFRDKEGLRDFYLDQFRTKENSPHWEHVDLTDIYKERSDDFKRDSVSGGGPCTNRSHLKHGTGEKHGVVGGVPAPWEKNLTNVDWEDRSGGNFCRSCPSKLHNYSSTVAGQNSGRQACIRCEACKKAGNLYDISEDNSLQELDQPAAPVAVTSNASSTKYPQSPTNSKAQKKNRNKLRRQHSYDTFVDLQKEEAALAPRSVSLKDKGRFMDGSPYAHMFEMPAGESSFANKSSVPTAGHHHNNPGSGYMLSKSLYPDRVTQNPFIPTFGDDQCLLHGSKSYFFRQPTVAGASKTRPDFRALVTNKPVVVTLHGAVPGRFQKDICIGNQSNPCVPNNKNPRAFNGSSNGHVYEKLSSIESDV
Sequence of Cholinesterase (P06276 whole entry): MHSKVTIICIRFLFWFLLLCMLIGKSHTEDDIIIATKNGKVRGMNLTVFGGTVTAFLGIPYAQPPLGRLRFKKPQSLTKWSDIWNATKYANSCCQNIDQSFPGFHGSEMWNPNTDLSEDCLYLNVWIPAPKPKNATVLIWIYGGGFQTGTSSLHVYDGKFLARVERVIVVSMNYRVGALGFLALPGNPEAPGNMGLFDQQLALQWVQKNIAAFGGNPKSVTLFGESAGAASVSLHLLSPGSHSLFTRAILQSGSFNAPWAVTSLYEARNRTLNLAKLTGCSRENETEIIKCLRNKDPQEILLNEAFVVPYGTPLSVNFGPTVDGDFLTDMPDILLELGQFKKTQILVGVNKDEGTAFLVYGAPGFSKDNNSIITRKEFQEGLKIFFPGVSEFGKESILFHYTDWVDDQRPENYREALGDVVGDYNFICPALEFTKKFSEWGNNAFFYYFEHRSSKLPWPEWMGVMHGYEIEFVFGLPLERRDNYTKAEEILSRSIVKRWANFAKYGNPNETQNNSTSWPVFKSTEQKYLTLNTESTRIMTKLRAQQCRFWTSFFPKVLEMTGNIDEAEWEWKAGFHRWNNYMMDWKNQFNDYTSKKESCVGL
Sequence of Acetylcholinesterase (P22303 whole entry): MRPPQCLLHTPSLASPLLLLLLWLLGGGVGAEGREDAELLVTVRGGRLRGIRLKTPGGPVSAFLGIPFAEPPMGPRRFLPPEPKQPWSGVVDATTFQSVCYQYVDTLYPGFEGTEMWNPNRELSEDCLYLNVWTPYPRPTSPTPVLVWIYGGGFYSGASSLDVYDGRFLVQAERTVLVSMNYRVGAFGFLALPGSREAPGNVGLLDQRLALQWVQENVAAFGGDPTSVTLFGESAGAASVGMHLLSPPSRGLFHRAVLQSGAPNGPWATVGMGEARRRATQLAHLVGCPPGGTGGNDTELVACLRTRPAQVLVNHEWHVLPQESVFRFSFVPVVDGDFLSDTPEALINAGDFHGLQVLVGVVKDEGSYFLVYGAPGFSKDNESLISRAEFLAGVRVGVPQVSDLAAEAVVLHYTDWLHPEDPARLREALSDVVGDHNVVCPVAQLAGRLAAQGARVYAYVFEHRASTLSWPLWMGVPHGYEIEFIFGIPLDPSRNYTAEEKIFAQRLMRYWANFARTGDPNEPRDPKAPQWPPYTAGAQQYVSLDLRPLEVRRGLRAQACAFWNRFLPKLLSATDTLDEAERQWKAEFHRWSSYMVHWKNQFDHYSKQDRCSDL
Sequence of Glutamate NMDA receptor; Grin1/Grin2a (Q00959 whole entry, other chains not shown): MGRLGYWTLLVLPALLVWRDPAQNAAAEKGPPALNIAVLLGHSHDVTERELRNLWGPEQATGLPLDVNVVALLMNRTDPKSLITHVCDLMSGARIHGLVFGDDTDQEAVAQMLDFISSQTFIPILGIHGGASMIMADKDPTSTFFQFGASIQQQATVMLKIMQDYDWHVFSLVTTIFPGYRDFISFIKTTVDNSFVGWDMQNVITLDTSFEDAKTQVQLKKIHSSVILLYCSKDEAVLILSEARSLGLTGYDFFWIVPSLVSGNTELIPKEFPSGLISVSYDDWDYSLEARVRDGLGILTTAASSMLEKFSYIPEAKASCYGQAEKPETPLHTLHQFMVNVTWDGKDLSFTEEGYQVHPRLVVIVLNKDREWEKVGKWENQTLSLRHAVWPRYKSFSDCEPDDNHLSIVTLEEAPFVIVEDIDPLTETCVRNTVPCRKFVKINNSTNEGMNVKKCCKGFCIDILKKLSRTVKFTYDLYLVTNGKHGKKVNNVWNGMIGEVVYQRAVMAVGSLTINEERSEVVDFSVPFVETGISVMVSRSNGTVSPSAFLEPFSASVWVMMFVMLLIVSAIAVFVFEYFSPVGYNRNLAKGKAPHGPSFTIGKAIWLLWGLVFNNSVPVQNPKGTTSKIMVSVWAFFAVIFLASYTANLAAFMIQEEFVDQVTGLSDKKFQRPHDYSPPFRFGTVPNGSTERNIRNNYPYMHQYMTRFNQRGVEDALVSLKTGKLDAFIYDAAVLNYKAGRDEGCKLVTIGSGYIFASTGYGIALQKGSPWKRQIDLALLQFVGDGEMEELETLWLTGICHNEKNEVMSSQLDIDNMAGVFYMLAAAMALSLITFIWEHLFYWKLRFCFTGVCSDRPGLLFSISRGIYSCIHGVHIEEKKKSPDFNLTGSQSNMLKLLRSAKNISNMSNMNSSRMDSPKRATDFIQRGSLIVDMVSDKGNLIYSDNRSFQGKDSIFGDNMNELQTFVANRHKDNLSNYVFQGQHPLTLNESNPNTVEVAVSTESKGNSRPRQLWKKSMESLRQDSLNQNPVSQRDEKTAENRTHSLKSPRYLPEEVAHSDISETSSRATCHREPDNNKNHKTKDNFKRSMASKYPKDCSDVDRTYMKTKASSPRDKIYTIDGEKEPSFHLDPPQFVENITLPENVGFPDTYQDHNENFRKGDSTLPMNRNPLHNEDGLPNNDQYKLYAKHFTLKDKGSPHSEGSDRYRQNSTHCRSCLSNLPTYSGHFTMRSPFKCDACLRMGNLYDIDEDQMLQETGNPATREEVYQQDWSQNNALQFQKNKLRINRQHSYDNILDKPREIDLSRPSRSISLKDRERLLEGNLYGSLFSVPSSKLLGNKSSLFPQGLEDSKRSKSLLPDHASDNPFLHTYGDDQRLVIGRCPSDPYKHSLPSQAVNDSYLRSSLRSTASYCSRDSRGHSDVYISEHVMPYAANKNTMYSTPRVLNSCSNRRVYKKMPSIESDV

In the case of `COc1ccc2c3c1O[C@H]1C[C@@H](O)C=C[C@@]31CCN(CCCCNC13CC4CC(C)(CC(C)(C4)C1)C3)C2`, in data set [1], the concentration at 1 h came out at 115 ng/g. In [2], this compound had a clearance of 43 mL/min/kg. For the same compound, the IC50 in data set [3] amounted to 1450 nM; in [10] it was 5740 nM; at Acetylcholinesterase it was 1130 nM; against Cholinesterase, 1770 nM. Moreover, the half-life at 5 µM in [4] and in data set [13] was > 1 h each time. The exposure (AUC) at 4 h in data set [5] was 290 ng·h/mL. Moreover, the concentration at 4 h in data set [6] amounted to 310 ng/g. Further, the Tmax in data set [7] was 5 min. This compound also yielded a Vd in data set [8] of 78 L/kg. The concentration at 2 h in data set [9] came out at 70 ng/g. For the same compound, the half-life at 2 µM in data set [11] turned out to be 1.62 h. The Ratio IC50 in the data set filed under Rattus norvegicus was determined as 4. For the same compound, in data set [12], the Cmax stood at 208 ng/mL. Besides, the half-life in data set [14] turned out to be 20.8 h. Moreover, the solubility kinetic at 24 h, 250 µM in [15] was 242 µM (≈ 123 µg/mL). Also, in data set [16], the concentration at 0.5 h is 95 ng/g.
On to `COc1ccc2c3c1O[C@H]1C[C@@H](O)C=C[C@@]31CCN(C/C=C/CNC13CC4CC(C)(CC(C)(C4)C1)C3)C2`, for which, in [1], the concentration at 1 h turned out to be 256 ng/g. In data set [2], this compound showed a clearance of 161 mL/min/kg. Moreover, the IC50 in data set [3] was 1320 nM; in data set [10], 14500 nM; at Acetylcholinesterase, 115 nM; at Cholinesterase, 421 nM. Also, the half-life at 5 µM is 0.75 h in data set [4] and > 1 h in data set [13]. Besides, the AUC at 4 h in data set [5] was 280 ng·h/mL. Further, the concentration at 4 h in data set [6] amounted to 96 ng/g. Further, in [7], the Tmax is 5 min. In addition, the Vd in data set [8] stood at 19 L/kg. Besides, in [9], the concentration at 2 h stood at 243 ng/g. Besides, the half-life at 2 µM in data set [11] is > 2 h. Besides, the Ratio IC50 in the data set filed under Rattus norvegicus was 11. Moreover, the maximum concentration (Cmax) in [12] turned out to be 202 ng/mL. Further, in data set [14], the half-life was determined as 1.37 h. For the same compound, the solubility kinetic at 24 h, 250 µM in [15] came to 237 µM (≈ 120 µg/mL). Further, in [16], the concentration at 0.5 h worked out at 281 ng/g.
`COc1ccc2c3c1O[C@H]1C[C@@H](O)C=C[C@@]31CCN(CC#CCNC13CC4CC(C)(CC(C)(C4)C1)C3)C2`: the 50% inhibitory concentration (IC50) stood at 15500 nM in data set [3], 11600 nM in data set [10], 762 nM on Acetylcholinesterase and 5080 nM at Cholinesterase. The half-life at 5 µM in data set [4] is < 0.0833 h. For the same compound, the half-life at 2 µM in [11] is > 2 h. For the same compound, the Ratio IC50 in the data set listed under Rattus norvegicus was found to be 0.75. Also, the solubility kinetic at 24 h, 250 µM in data set [15] is 230 µM (≈ 116 µg/mL).

In general, clearance refers to the volume of plasma or blood freed of the substance per unit of time. For orientation: IC50 means the point on the concentration scale where inhibition reaches its midpoint. A word on the half-life: it is the time in which the quantity being followed falls by half. What is called AUC is the area under the concentration-time curve, a measure of exposure. Higher therefore signals high exposure. Broadly, the Tmax is the time from dosing to the highest level. Broadly, the Vd is the apparent volume that relates the amount in the body to the concentration in plasma or blood. Low readings indicate little distribution into tissue, high ones wide distribution into tissue. In general, Cmax refers to the peak of the concentration-time curve.
